Rows were chosen to be rich in hits. Some 2.5% of all compounds tested hit in one or more screens of this group.
OX1R antag-1 – OX1R (human) antagonism. actives 1.8% (n = 330,000). inhibition, % at 6.6 µM. O43613. OX1R-expressing cells, FRET antagonist read-out; in the data active = inhibition mostly above about 38%, no sharp cut-off; inactive = mostly below about 40%;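 note: 0% = agonist challenge alone and 100% = reference antagonist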
Target sequence (O43613 whole entry, looked up): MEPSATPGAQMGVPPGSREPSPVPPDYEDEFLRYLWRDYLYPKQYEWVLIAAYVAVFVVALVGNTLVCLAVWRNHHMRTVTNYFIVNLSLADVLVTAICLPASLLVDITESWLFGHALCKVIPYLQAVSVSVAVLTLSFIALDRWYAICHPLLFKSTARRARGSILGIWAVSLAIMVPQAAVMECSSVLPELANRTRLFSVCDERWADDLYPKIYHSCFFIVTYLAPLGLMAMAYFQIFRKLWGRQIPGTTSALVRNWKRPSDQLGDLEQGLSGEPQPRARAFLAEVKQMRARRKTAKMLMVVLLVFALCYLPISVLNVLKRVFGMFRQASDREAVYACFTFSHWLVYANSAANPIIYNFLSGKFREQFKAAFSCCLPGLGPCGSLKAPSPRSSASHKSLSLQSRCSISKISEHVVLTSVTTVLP
TRPML3 ag – agonists of human TRPML3 channel. Q8TDD5. HEK293 TRPML3-YFP, Fluo-8 calcium fluorescence; 100% = the carbachol control signal. activation, % at 3 µM. actives 0.29% (n = 220,000). AID 1448;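 active = activation above its plate's cutoff, the mean activation of the plate's test wells plus 3 SD, cut at about 12% in these data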;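 note: 0% = DMSO only wells and 100% = carbachol wells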
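Test system: TRPML3-YFP stable HEK293 cells. Doses: single point at 3 µM. Incubation: dye loading 1 h 37 °C then 30 min ambient, 125 s read. Signal: Fluo-8 calcium dye fluorescence, ex 470-495, em 515-575 nm. Measure: percent activation from peak-to-basal fluorescence ratio, scaled between DMSO and carbachol.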
CHO parental Ca – counter-screen for OX1R antagonists: effect in parental CHO cells. parental CHO-K1, ATP-induced calcium, Fluo-8 fluorescence. inhibition, % at 5.6 µM. actives 0.63% (n = 330,000);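 active = inhibition above that plate's mean sample inhibition plus 3 SD, cut at about 26% in these data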;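 note: 0% = ATP-challenged DMSO wells and 100% = DMSO wells without ATP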
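Test system: untransfected parental CHO cell line; also added: ATP stimulus; dosing: 5.6 µM, single dose; signal: calcium-sensitive Fluo-8 fluorescence; measure: percent inhibition of ATP-evoked calcium rise, normalized to controls; benchmarks: low control ATP plus DMSO, high control DMSO only; replication: one well per compound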
OX1R antag-2 – human HCRTR1 antagonism; O43613; CHO/OX1R cells, Fluo-8 calcium fluorescence, orexin A; inhibition, % at 5 µM; actives 0.43% (n = 330,000);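 active = inhibition above its plate's threshold, mean inhibition of all tested compounds on the plate plus 3 SD, cut at about 37% in these data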;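 note: 0% = orexin A challenge wells and 100% = SB-334867-A antagonist wells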
TRPN1 ag – agonists of zebrafish TRPN1 channel. actives 0.18% (n = 220,000). AID 1424. activation, % at 3 µM. HEK293 zebrafish TRPN1-YFP, Fluo-8 calcium fluorescence; 100% = response to 87 µM carbachol;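 active = activation above its plate's cutoff, the mean activation of test wells on that plate plus 3 SD, cut at about 19% in these data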;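 note: 0% = DMSO alone and 100% = 87 µM carbachol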
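Material: zebrafish TRPN1-YFP in HEK293 cells; Doses: single test compound dose, 3 µM nominal, 0.3% DMSO; Timing: dye loading 1 h at 37 °C, then 30 min room temperature; Technique: intracellular calcium fluorescence with Fluo-8; Benchmarks: high carbachol 87 µM, low DMSO alone.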
OX1R Fluo8 conf – confirmation of human orexin 1 receptor antagonists; AID 492963; CHO/OX1R cells, orexin A calcium Fluo-8 fluorescence; shares compounds with OX1R antag-2; actives 38% (n = 1,100); inhibition, % at 5 µM; in the data active = inhibition above about 29%;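 note: 0% = agonist challenge alone and 100% = reference antagonist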
CHO Ca counter – counter-screen: parental CHO calcium response change, triplicate | parental CHO-K1, ATP-induced calcium, Fluo-8 fluorescence | inhibition, % at 5.6 µM | shares compounds with OX1R antag-2 | actives 9.3% (n = 1,100);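 active = inhibition above a per-plate limit, the mean inhibition of that plate's test compounds plus 3 SD, cut at about 25% in these data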;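 note: 0% = ATP challenge with DMSO and 100% = DMSO without ATP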
OX1R HTRF confirm – OX1R (human) antagonism, HTRF confirmed | shares compounds with OX1R antag-1 | OX1R-expressing cells, HTRF antagonist assay | inhibition, % at 6.6 µM | actives 49% (n = 1,800); in the data active = inhibition above about 55%;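 note: CHO cells expressing OX1R stimulated with orexin A at about EC80; 0% = agonist challenge alone and 100% = reference antagonist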
CHO-K1 HTRF cnt – counter-screen for OX1R antagonists: effect in parental CHO-K1 cells; shares compounds with OX1R antag-1; HTRF counterscreen; inhibition, % at 6.6 µM; actives 48% (n = 1,800); AID 493232; in the data active = inhibition above about 17%;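 note: 0% = agonist challenge with vehicle and 100% = vehicle alone without agonist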
An asterisk follows results filed as active; . = no result shown.

SMILES | OX1R antag-1 | TRPML3 ag | CHO parental Ca | OX1R antag-2 | TRPN1 ag | OX1R Fluo8 conf | CHO Ca counter | OX1R HTRF confirm | CHO-K1 HTRF cnt
CCOc1ccc(C(=O)Nc2cccc3cccnc23)cc1 | 81* | . | -12 | 66* | . | 29* | -8 | 87* | 8
CCOc1cc(C(=S)N2CCOCC2)cc(Br)c1OS(=O)(=O)c1ccccc1 | 47* | . | -16 | 28 | . | 52* | 6 | 62* | 12
CNC(=O)NC(=O)C(C)OC(=O)c1c2c(nc3ccccc13)/C(=C/c1cccs1)CC2 (stereo not given) | 66* | 0 | -21 | 52* | 0 | 92* | 0 | 93* | 9
Cc1cccc(NC(=O)c2ccc(F)c(S(=O)(=O)NCc3ccco3)c2)c1 | 86* | . | -21 | 58* | . | 44* | -15 | 75* | 3
S=C(Nc1ccc2[nH]ccc2c1)NC1CCCCC1 | 5 | 0 | -1 | -19 | -1 | . | . | . | .
COc1ccc(OCC(=O)NNc2c3ccccc3nc3ccccc23)cc1 | 102* | 0 | 8 | 41* | 4 | 2 | -11 | 33 | 8
Cc1cnn2c(C3CC3)ccnc12 | 10 | 1 | 3 | 22 | 1 | 2 | -6 | . | .
CCOC(=O)C1=C(COC(=O)/C=C/c2cccc(OC)c2)NC(=O)NC1C (stereo not given) | 73* | . | -17 | 25 | . | 31* | -5 | 49 | 0
CCSc1ccccc1-c1nc(-c2ccncc2)no1 | 43 | . | -20 | -14 | . | . | . | . | .
COc1ccc(NC(=O)CSc2nnc(-c3ccoc3C)n2CCc2ccccc2)cc1 | 65 | -1 | -31 | 32 | -2 | 9 | -8 | . | .
COc1ccc(/C=N/Nc2snc(SC)c2C#N)cc1OC | 109* | 0 | -17 | 74* | 0 | 53* | -2 | 96* | 17*
COc1cccc(-c2cc(C(=O)Nc3ccccc3SC)no2)c1 | 60* | 0 | -18 | 76* | -1 | 71* | -7 | 95* | 13
O=C(OCC#CCSc1nnc(-c2cccc3ccccc23)o1)c1cccc2[nH]ccc12 | 67* | . | -11 | 68* | . | 30* | -8 | 88* | -1
CC(C)Cc1cc(C(=O)Nc2cccnc2)no1 | 8 | 1 | -4 | -8 | 1 | . | . | . | .
O=C(Nc1ccccc1)[C@@H]1CCCN1S(=O)(=O)c1ccc(Cl)cc1 | 62* | . | -15 | 45* | . | 39* | -12 | 78* | 8
COc1ccc(NC(=O)CN(C)S(=O)(=O)c2ccc3[nH]c(=O)oc3c2)cc1 | 56* | . | -28 | 38 | . | 15 | -3 | 36 | 7
COc1cccc(NC(=O)CCN2C(=O)c3cccc([N+](=O)[O-])c3C2=O)c1 | 25 | . | -5 | -3 | . | . | . | . | .
CC(Oc1ccccc1)C(=O)N=C1SC2CS(=O)(=O)CC2N1c1ccccc1 (stereo not given) | 11 | . | -15 | -25 | . | . | . | . | .
Cc1ccc(-c2noc(CCCN3C(=O)c4ccccc4C3=O)n2)cc1 | 18 | 1 | -19 | -22 | 1 | . | . | . | .
COCC(=O)Nc1nnc(SCC(=O)N2C(C)CCCC2C)s1 (stereo not given) | 17 | . | 8 | -11 | . | . | . | . | .
Cc1ccc(CNC(=O)Cn2cnc(S(=O)(=O)N3CCC(C)CC3)c2)o1 | 6 | . | -1 | 2 | . | . | . | . | .
CC(Sc1ccc(Cl)cc1)C(=O)NNC(=O)c1ccccc1O (stereo not given) | 66* | . | -11 | 30 | . | 32* | -5 | 75* | 2
C#CCN1C(=O)C(O)(CC(=O)/C=C/c2ccco2)c2ccccc21 (stereo not given) | 19 | 0 | -6 | -19 | 1 | . | . | . | .
COc1ccccc1N(CC(=O)NC1CCCC1)C(=O)c1oc(C(C)(C)C)cc1C | 52* | 2 | -24 | 41* | 2 | 20 | 3 | 64* | 1
CC(=O)C[C@H](O)CC(=O)[C@H]1OC(=O)CCCCCCCCc2ccccc21 | -2 | . | -1 | -2 | . | . | . | . | .
SMILES | OX1R antag-1 | TRPML3 ag | CHO parental Ca | OX1R antag-2 | TRPN1 ag | OX1R Fluo8 conf | CHO Ca counter | OX1R HTRF confirm | CHO-K1 HTRF cnt
Cn1c2ccccc2c2cc(/C=N/NC(=O)c3ccc(O)cc3O)ccc21 | 92* | . | 2 | 34 | . | 28 | 25* | 73* | 13
CC(C)n1ncc2c(C(=O)NCC(=O)Nc3ccccc3Br)cc(C3CC3)nc21 | 40* | . | -35 | 45* | . | 4 | -3 | 44 | 2
CCC1CCCCN1C(=O)CCc1nnc(Cc2cc(OC)ccc2OC)o1 (stereo not given) | 5 | -1 | -18 | -33 | -1 | . | . | . | .
Cn1c2ccccc2c(=O)c2cc(C#Cc3cccc(N)c3)ccc21 | 92* | . | -11 | 55* | . | 40* | 6 | 88* | 13
Cc1nn(-c2ccccc2)c(C)c1/C=N/NC(=O)c1cc(-c2ccccc2)n[nH]1 | 98* | 0 | -23 | 87* | 1 | 64* | -5 | 81* | -19
COc1ccc(N(C=O)C(C(=O)Nc2c(C)cccc2C)c2ccccc2)cc1 (stereo not given) | 19 | . | -21 | -28 | . | . | . | . | .
O=c1cc(O)c2ccc(O)cc2o1 | 10 | 0 | -7 | -3 | -2 | . | . | . | .
Cc1cc(NCCCN)nc(-c2ccccc2O)n1 | 55* | 0 | 6 | 41 | 1 | 18 | -3 | 22 | 3
O=c1c2ccccc2oc2cc(-c3ccc4cc[nH]c4c3)ccc12 | 80* | . | -27 | 75* | . | 22 | -8 | 78* | 2
Cc1cc(C(=O)N[C@H](c2ccccc2)[C@@]2(C)C[C@@H]2[C@@H](C)C(=O)Nc2ccc3ccccc3c2)n(C)n1 | 52 | -1 | -2 | 41 | -2 | 12 | -11 | . | .
COc1cccc(/C=N/NC(=O)c2nnn(-c3nonc3N)c2CN(C)c2ccccc2)c1 | 70* | . | 9 | 52* | . | 41* | -3 | 93* | -2
CCCNC(=O)c1onc(CSc2nc3ccccc3[nH]2)c1C(=O)NCCC | 27 | . | -20 | -34 | . | . | . | . | .
Cc1ccc([C@@H]2CC=C(C(=O)O)[C@H](c3ccc(C(C)(C)C)cc3)N2S(=O)(=O)c2ccc(C)cc2)cc1 | -10 | . | 15 | -3 | . | . | . | . | .
Cc1ccc(NC(=O)c2cccc(S(=O)(=O)N3CCc4ccccc4C3)c2)nc1 | 39* | . | -20 | 32 | . | -6 | -12 | 36 | 4

Screening results from PubChem BioAssay.
